This is an account of results in ChEMBL document CHEMBL1141369, “Salinosporamides D-J from the marine actinomycete Salinispora tropica, bromosalinosporamide, and thioester derivatives are potent inhibitors of the 20S proteasome” (J Nat Prod, 2007).

Test [1] in a line: Inhibition of CT-L activity of rabbit muscle 20S proteasome. The format is tissue-based, Oryctolagus cuniculus, Muscle tissue. In outline: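 Serially diluted compound added in duplicate and preincubated 5 min at 37 °C. Reaction started with Suc-LLVY-AMC at 20 µM final, fluorescence read at ex 390/em 460 nm. IC50 from sigmoidal variable-slope fit, mean ± SD of at least three independent experiments.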

In a further test the test system is RPMI-8226. In words: Cytotoxicity against human RPMI 8226 cells. The test is classed as cell-based. In outline:
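Seeded at 2 × 10^4 cells/well, then serially diluted compound added in triplicate for 48 h. Growth read by resazurin reduction (fluorescence). IC50 = concentration giving 50% of maximal observed growth inhibition, from sigmoidal dose-response fit.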

As for `CC[C@H]1C(=O)N[C@](C(=O)SCCC(=O)OC)([C@@H](O)[C@@H]2C=CCCC2)[C@@]1(C)O`, the IC50 (in general, the midpoint of a concentration-inhibition curve) stood at 50 nM in test [1] and 8000 nM with RPMI-8226.

As for `C[C@@]12OC(=O)[C@]1(CC1C=CCCC1)NC(=O)[C@@H]2CCCl` (stereo not given in full) [SALINOSPORAMIDE J], the IC50 in test [1] was found to be 52 nM; in the test on RPMI-8226, 250 nM.

Turning to `COC(=O)[C@@H](CSC(=O)[C@]1([C@@H](O)[C@@H]2C=CCCC2)NC(=O)[C@H](CCCl)[C@]1(C)O)NC(C)=O`, the half-inhibitory concentration (IC50) in test [1] is 4 nM; in the test on RPMI-8226 it was 9.7 nM.

As for `COC(=O)CCSC(=O)[C@]1([C@@H](O)[C@@H]2C=CCCC2)NC(=O)[C@@H]2CCO[C@@]21C`, the IC50 in test [1] came to 230 nM; in the test on RPMI-8226, 7500 nM.

Take `COC(=O)CCSC(=O)[C@]1([C@@H](O)[C@@H]2C=CCCC2)NC(=O)[C@H](CCCl)[C@]1(C)O`: the IC50 in test [1] was found to be 9.3 nM; in the test with RPMI-8226, 11 nM.
